Calls of active or inactive are those of the source. No cut-off for these calls is given here.
What was measured:
[1] = Prooxidant effect on Cu2+-induced pBR322 DNA damage at 0.35 to 45 uM after 1 hr; assay type: functional
Method in brief: (§1)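 Pro-oxidant test: pBR322 plasmid incubated with 10 μM Cu2+ at 37 °C for 1 h with compound at final 0.35–45 μM. DNA damage judged by agarose gel electrophoresis.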

[2] = Antioxidant activity assessed as protection against AAPH-induced pBR322 plasmid DNA strand open circular form at 0.35 to 45 uM after 4 hrs by agarose gel electrophoresis; assay type: functional
Method in brief: (§2)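 pBR322 plasmid DNA incubated with AAPH (final 10 mM) at 37 °C for 4 h, with or without antioxidant at final 0.35–45 μM. Agarose electrophoresis then compares supercoiled and open circular band intensities with a no-AAPH control.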

[3] = system: Radical scavenging activity; assay: Antioxidant activity assessed as DPPH free radical scavenging activity within 1 mins; assay type: functional
[4] = Antioxidant activity assessed as inhibition of AAPH-induced lipid peroxidation in human plasma LDL after 18 hrs by gel electrophoresis; assay type: functional, cell-free
Method in brief: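 LDL oxidized with 10 mM AAPH for 18 h at 37 °C, with or without antioxidant. Azo initiator used instead of Cu2+ so that metal pro-oxidant effects are avoided. Read-out is anodic migration on agarose gel, with AAPH-oxidized LDL set as 100% migration.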

[5] = Antioxidant activity against linoleic acid assessed as inhibition of beta-carotene bleaching after 180 mins; assay type: functional
Method in brief: (§3)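 Linoleic acid/β-carotene emulsion held at 50 °C for 180 min with antioxidant across a range of concentrations. Bleaching of β-carotene followed as A470. % A470 = (sample A470 at 180 min / at 0 min ×100) minus the same ratio for a no-antioxidant control.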

[6] = Prooxidant effect on Cu2+-induced pBR322 DNA damage at 3 to 45 uM after 1 hr; assay type: functional
[7] = Antioxidant activity assessed as protection against AAPH-induced pBR322 plasmid DNA strand open circular form at 5 uM after 4 hrs by agarose electrophoresis; assay type: functional
Method in brief: (§4)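 pBR 322 plasmid DNA incubated with AAPH (10 mM final) at 37 °C for 4 h, with or without antioxidant (0.35-45 μM final). Samples then run on agarose electrophoresis. Protection was judged from the supercoiled (S) band intensity against a control without AAPH. AAPH converts the DNA to the open circular (O) form.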

[8] = Antioxidant activity assessed as protection against AAPH-induced pBR322 plasmid DNA strand open circular form at 11 to 45 uM after 4 hrs by agarose gel electrophoresis; assay type: functional; method in brief: as §4
[9] = Antioxidant activity assessed as protection against AAPH-induced pBR322 plasmid DNA strand open circular form at <5 uM after 4 hrs by agarose gel electrophoresis; assay type: functional; method in brief: as §4
[10] = system: Radical scavenging activity; assay: Antioxidant activity assessed as DPPH free radical scavenging activity within 10 mins; assay type: functional
[11] = Antioxidant activity against linoleic acid assessed as inhibition of beta-carotene bleaching at 12 uM after 180 mins; assay type: functional; design: scale not given: the % may be the effect or the level left; method in brief: as §3
[12] = Prooxidant effect on Cu2+-induced pBR322 DNA damage at 25 to 45 uM after 1 hr; assay type: functional; conditions: 23 and 45 uM; in the assay text read “23 and 45 uM” for “25 to 45 uM”; method in brief: as §1
[13] = Antioxidant activity assessed as protection against AAPH-induced pBR322 plasmid DNA strand open circular form at >= 45 uM after 4 hrs by agarose gel electrophoresis; assay type: functional; method in brief: as §2

SMILES: Cc1c(C)c2c(c(C)c1O)CCC(C)(C(=O)O)O2 (centres undefined) [TROLOX]
- Activity [1]: Active
- Activity [2]: inactive
- IC50 [3]: 27.6 µM

SMILES: COc1cc(CN(Cc2ccc(CN(Cc3cc(I)c(O)c(OC)c3)Cc3cc(I)c(O)c(OC)c3)cc2)Cc2cc(I)c(O)c(OC)c2)cc(I)c1O
- Activity [4]: Dose-dependent effect
- Activity [2]: inactive
- Activity [5]: Active

SMILES: COc1cc(CN(Cc2ccc(CN(Cc3cc(OC)c(O)c(OC)c3)Cc3cc(OC)c(O)c(OC)c3)cc2)Cc2cc(OC)c(O)c(OC)c2)cc(OC)c1O
- Activity [6]: Active
- Activity [4]: Dose-dependent effect
- Activity [7]: Active
- Activity [8]: Active
- Activity [9]: inactive
- Activity [5]: Active

SMILES: COc1cc(C=O)ccc1O [VANILLIN]
- Activity [4]: inactive
- Activity [1]: inactive
- IC50 [10]: > 100 µM
- Activity [11]: < 5%

SMILES: COc1cc(C=O)cc(OC)c1O [SYRINGALDEHYDE]
- Activity [4]: inactive
- Activity [1]: inactive
- IC50 [10]: > 100 µM
- Activity [11]: 12%

SMILES: O=c1c(O)c(-c2ccc(O)c(O)c2)oc2cc(O)cc(O)c12
- Activity [6]: Active
- Activity [7]: inactive
- Activity [8]: Active
- Activity [9]: inactive

SMILES: NCc1ccc(CN)cc1
- Activity [11]: 16%

SMILES: COc1cc(CN(Cc2ccc(CN(Cc3ccc(O)c(OC)c3)Cc3ccc(O)c(OC)c3)cc2)Cc2ccc(O)c(OC)c2)ccc1O
- Activity [4]: Dose-dependent effect
- Activity [12]: Active
- Activity [13]: Active
- Activity [5]: Active

Source: ChEMBL document CHEMBL1156109, “Synthesis and antioxidant properties of dendritic polyphenols” (Bioorg Med Chem Lett, 2009)
